From paper PMC7246176 (Nature chemical biology, 2020)
Like-named read-outs stand apart in the source and are kept apart here.

What was measured:
[1] = molecular target: T1, ERK5 (Homo sapiens, UniProt Q13164); assay: ERK5 32P-ATP kinase assay; assay type: biochemical; conditions: ERK5 kinase assay IC50, 32P-ATP; Table 1
[2] = system: PANFR0172_T3; assay: Patient-derived pancreatic organoid viability, PANFR0172_T3; assay type: cell-based, human; conditions: read-out: PANFR0172_T3 3D organoid culture IC50
Procedure, shortened: (§1)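 Patient-derived PDAC organoids were dissociated to single cells and plated at 1000 viable cells/well in complete organoid medium with 10% Matrigel, in ultra-low-attachment 384-well plates. After 24 h, compound was added by digital dispenser, then 7 days incubation. Read-out was CellTiter-Glo 3D luminescence after 1 h shaking at room temperature, normalized to DMSO wells for each culture.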

[3] = system: PANFR0029_T2; assay: Patient-derived pancreatic organoid viability, PANFR0029_T2; assay type: cell-based, human; conditions: read-out: PANFR0029_T2 3D organoid culture IC50
Procedure, shortened: as §1

[4] = molecular target: T2, DCLK2 (Homo sapiens, UniProt Q8N568); assay: 33P-ATP DCLK2 kinase assay; assay type: biochemical
T2 sequence (Q8N568 1-766): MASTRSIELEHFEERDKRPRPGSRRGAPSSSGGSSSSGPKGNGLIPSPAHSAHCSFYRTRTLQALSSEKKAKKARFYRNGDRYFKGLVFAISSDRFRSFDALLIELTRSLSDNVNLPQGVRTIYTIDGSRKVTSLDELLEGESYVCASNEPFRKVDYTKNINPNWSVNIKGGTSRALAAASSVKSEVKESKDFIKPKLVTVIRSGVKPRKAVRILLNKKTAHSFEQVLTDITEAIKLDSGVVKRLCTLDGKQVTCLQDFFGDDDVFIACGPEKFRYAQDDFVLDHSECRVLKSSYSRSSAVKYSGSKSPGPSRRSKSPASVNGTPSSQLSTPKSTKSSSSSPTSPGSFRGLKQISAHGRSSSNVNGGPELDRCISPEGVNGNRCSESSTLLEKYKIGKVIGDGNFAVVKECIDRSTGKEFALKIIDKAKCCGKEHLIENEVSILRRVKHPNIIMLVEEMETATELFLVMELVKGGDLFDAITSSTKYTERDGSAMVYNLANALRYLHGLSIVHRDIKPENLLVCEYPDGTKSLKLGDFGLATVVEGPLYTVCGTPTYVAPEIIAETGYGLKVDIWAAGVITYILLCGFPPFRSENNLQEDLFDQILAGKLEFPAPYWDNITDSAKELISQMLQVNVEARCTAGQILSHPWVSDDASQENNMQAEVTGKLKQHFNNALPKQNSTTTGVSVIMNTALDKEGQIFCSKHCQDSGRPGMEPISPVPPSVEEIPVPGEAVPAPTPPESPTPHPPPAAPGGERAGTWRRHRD
Procedure, shortened: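 Radiometric 33P-ATP assay run by a contract lab. […] Test compound in 12-point dose response, top concentration 10 μM. Values are the mean of n = 3 biologically independent samples.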

[5] = system: PATU-8988T cells; assay: Cell viability, 2D-adherent monolayer culture, PATU-8988T; assay type: cell-based, human; conditions: 120 h, read-out: PATU-8988T cells 2D monolayer culture IC50
Procedure, shortened: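 PATU-8988T and PATU-8902 cells were plated at 100 cells/well in 50 μL media, either adherent (2D) or in ultra-low attachment spheroid plates (3D), overnight. Test compound was pin-transferred and cells were incubated 120 h. Viability was read by CellTiter-Glo luminescence after 15 min at room temperature. Data were normalized to DMSO-treated wells per cell line and fitted.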

[6] = molecular target: LRRK2 (Homo sapiens, UniProt Q5S007); assay: LRRK2 ADAPTA kinase assay; assay type: biochemical; conditions: Table 1
Sequence of LRRK2 (Q5S007 whole entry): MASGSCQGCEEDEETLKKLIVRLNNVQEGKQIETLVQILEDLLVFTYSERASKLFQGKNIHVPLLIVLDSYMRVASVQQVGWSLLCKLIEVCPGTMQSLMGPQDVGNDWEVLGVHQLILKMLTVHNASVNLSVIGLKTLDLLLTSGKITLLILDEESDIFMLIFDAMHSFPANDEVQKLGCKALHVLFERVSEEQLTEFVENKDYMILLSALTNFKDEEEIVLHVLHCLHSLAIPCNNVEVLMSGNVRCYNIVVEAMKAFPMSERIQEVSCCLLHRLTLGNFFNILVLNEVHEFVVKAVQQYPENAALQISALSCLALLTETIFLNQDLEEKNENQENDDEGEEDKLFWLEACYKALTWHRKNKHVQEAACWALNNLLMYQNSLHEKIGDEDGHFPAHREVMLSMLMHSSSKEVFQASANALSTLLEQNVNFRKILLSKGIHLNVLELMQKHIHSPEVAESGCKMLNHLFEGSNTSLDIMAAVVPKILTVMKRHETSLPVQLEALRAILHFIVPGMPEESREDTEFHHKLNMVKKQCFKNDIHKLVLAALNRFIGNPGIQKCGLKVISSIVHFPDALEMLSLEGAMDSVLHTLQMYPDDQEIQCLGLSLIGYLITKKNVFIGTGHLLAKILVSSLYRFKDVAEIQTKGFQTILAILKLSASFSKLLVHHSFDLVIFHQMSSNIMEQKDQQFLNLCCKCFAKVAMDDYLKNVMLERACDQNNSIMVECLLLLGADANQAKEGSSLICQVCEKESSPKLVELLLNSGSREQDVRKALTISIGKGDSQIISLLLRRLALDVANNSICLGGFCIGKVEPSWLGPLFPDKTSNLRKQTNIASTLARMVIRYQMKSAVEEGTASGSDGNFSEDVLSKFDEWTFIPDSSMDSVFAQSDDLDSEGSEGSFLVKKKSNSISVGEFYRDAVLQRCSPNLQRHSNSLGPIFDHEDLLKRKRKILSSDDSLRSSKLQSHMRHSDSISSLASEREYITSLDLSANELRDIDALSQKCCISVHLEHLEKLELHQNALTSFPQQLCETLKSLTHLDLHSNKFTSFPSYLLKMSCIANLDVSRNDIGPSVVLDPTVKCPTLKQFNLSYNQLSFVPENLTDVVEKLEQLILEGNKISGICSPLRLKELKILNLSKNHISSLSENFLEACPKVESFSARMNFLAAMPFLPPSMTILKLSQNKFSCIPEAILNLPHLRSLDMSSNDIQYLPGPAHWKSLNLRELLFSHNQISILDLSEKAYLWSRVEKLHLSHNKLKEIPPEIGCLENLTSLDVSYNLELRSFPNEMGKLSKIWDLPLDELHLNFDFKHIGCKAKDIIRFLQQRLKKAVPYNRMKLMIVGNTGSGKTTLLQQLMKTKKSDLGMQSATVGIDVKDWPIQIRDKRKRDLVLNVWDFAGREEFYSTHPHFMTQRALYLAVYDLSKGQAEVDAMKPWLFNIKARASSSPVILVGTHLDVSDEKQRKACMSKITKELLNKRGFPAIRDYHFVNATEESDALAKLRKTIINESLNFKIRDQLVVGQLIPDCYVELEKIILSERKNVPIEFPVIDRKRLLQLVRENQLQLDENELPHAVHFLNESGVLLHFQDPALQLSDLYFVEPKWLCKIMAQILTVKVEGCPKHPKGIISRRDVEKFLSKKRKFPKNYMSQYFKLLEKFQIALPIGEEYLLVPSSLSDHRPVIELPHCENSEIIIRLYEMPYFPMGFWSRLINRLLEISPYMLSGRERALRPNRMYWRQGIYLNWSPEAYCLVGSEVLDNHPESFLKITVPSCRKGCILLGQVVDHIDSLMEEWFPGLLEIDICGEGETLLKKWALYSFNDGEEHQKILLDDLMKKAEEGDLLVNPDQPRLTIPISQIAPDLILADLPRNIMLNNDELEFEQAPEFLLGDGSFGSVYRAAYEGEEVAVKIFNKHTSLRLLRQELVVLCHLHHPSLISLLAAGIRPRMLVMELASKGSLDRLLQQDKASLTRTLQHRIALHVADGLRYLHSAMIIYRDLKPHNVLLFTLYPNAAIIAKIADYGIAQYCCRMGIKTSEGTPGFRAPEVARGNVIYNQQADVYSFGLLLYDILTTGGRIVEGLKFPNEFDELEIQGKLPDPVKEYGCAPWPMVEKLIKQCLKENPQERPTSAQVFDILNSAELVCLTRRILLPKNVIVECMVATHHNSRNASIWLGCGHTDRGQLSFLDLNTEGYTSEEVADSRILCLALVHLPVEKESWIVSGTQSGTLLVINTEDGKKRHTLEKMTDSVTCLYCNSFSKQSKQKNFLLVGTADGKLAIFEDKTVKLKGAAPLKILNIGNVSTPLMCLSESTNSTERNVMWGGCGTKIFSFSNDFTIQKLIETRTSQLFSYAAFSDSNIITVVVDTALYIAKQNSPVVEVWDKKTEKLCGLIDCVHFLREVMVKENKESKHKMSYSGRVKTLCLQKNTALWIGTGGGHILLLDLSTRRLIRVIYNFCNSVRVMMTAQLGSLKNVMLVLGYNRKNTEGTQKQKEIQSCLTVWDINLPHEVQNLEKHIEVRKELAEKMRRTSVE

[7] = system: PANFR0172_T2; assay: Patient-derived pancreatic organoid viability, PANFR0172_T2; assay type: cell-based, human; conditions: read-out: PANFR0172_T2 3D organoid culture IC50
Procedure, shortened: as §1

[8] = molecular target: T2, DCLK2; assay: DCLK2 KINOMEscan binding assay
Procedure, shortened: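 KINOMEscan competition binding run by a contract lab. Test compound in 12-point dose response, top concentration 10 μM. Values are the mean of n = 2 biologically independent samples.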

[9] = molecular target: T1, ERK5; assay: ERK5 cellular kinase assay in HeLa cells; assay type: cell-based
[10] = molecular target: T3, DCLK1 (Homo sapiens, UniProt O15075); assay: 33P-ATP DCLK1 kinase assay; assay type: biochemical; conditions: ATP 50 μM (Km)
T3 sequence (O15075 1-740): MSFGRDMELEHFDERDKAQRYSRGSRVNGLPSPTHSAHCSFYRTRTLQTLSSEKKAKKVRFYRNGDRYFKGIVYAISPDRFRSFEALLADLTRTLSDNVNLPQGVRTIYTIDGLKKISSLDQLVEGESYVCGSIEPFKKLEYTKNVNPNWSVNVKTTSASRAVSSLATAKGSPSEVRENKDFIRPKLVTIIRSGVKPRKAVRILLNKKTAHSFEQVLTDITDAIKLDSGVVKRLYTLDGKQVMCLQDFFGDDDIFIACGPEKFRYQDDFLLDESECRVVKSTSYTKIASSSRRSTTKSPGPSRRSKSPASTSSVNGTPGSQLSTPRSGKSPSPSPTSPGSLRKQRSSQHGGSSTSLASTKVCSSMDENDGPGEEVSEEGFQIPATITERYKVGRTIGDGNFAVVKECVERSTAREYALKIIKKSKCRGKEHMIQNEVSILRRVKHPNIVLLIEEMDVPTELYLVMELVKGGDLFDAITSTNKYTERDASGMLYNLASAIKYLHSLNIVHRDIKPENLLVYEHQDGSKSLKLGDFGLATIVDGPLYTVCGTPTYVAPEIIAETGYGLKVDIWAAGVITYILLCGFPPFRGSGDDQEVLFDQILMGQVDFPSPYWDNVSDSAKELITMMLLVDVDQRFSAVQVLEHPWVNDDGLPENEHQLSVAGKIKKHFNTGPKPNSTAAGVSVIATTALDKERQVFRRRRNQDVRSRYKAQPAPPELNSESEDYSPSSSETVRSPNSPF

[11] = system: PATU-8988T cells; assay: Cell viability, ultra-low adherent 3D-spheroid culture, PATU-8988T; assay type: cell-based, human; conditions: 120 h, read-out: PATU-8988T cells 3D spheroid culture IC50
Procedure, shortened: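 PATU-8902 or PATU-8988T cells were plated at 100 cells/well and left overnight to adhere (2D plates) or to form spheroids (ultra-low-attachment 3D spheroid plates). Compound was pin-transferred, then 120 h incubation. Viability by CellTiter-Glo luminescence after 15 min at room temperature, normalized to DMSO-treated wells for each cell line.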

[12] = viability, 7 d, P.R. = partial response

T1 sequence (Q13164 whole entry): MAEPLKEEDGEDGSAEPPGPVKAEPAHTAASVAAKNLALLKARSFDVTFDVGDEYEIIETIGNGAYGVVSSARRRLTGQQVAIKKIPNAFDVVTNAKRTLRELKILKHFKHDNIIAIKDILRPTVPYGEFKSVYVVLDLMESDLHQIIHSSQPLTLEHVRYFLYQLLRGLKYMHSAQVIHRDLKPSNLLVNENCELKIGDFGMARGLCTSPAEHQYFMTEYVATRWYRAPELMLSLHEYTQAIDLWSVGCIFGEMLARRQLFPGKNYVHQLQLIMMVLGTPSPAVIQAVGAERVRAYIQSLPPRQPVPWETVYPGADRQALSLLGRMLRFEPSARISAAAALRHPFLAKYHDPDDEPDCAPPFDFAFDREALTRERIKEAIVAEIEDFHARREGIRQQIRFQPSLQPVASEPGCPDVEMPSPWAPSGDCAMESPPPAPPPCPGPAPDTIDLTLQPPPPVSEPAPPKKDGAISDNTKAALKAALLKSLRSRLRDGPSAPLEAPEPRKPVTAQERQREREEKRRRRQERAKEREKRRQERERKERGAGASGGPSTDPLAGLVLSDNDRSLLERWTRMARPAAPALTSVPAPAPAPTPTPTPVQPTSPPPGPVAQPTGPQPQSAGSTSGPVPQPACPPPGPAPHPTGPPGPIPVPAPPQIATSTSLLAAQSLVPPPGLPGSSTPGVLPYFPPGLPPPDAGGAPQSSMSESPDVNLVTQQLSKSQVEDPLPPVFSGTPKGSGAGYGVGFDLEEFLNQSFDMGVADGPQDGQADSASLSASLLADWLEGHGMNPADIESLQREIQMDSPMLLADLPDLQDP

| Structure (SMILES) | IC50 [1] | IC50 ([2]; Homo sapiens, 168 h) | IC50 ([3]; Homo sapiens, 168 h) | IC50 [4] | IC50 ([5]; Homo sapiens, PaTu 8988t) | IC50 ([6]; LRRK2 kinase assay IC50, ADAPTA) | IC50 ([7]; Homo sapiens, 168 h) | IC50 [8] | IC50 [9] | IC50 ([10]; DCLK1 kinase assay IC50, 33P-ATP) | IC50 ([11]; Homo sapiens, PaTu 8988t) | IC50 [2, 12] | IC50 ([3]; viability, 7 d, DCLK1-negative organoids) | IC50 ([4]; read-out: DCLK2 kinase assay IC50, 33P-ATP, ATP 100 μM (Km)) | IC50 ([5]; cell viability, P.R. = partial response) | IC50 ([6]; read-out: LRRK2 kinase assay IC50, ADAPTA) | IC50 [7, 12] | IC50 ([8]; read-out: DCLK2 binding assay IC50, KINOMEscan) | IC50 ([10]; read-out: DCLK1 kinase assay IC50, 33P-ATP) | IC50 ([11]; cell viability) |
| --- | --- | --- | --- | --- | --- | --- | --- | --- | --- | --- | --- | --- | --- | --- | --- | --- | --- | --- | --- | --- |
| COc1cc(N2CCN(C)CC2)ccc1Nc1ncc2c(n1)N(C)c1ccccc1C(=O)N2CC(F)(F)F [DCLK1-IN-1] | 4000 nM | 2120 nM | > 20000 nM | 103 nM | > 20000 nM | 6970 nM | 877 nM | 31 nM | 5360 nM | 0.0572 µM | > 20000 nM | – | – | – | – | – | – | – | – | – |
| CCOc1cc(N2CCC(O)CC2)ccc1Nc1ncc2c(n1)N(C)c1ccccc1C(=O)N2C [XMD8-92] | – | – | – | – | – | – | – | – | – | – | – | > 20000 nM | 7030 nM | 385 nM | 2020 nM | 36 nM | > 20000 nM | 3600 nM | 0.104 µM | 6060 nM |
